From ChEMBL document CHEMBL3286381 (J Med Chem, 2014)

Tests used:
Format in all cases: ADME, cell-based
Conditions in all cases: cos-7, 1 h
[1] = molecular target: T1, Ectonucleoside triphosphate diphosphohydrolase 2 (Homo sapiens, UniProt Q9Y5L3); experiment: Drug metabolism assessed as human NTPDase-2-mediated compound hydrolysis expressed in African green monkey COS7 cells at 100 uM after 1 hr by HPLC analysis
T1 sequence (Q9Y5L3 whole entry): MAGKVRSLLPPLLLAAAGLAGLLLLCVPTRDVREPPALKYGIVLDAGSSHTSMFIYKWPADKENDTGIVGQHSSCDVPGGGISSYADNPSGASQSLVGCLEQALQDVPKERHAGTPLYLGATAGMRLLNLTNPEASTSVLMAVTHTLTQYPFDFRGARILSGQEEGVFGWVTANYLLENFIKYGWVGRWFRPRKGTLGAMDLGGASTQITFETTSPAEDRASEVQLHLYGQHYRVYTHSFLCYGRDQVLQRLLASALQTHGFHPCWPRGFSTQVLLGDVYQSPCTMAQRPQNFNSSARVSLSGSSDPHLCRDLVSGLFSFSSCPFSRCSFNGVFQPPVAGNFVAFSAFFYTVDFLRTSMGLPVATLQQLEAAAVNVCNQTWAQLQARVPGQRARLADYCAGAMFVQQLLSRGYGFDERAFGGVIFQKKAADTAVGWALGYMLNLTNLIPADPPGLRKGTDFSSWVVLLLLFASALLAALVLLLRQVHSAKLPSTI
In short: (§1)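 Protein extracts are from COS-7 cells transiently transfected with human NTPDase1, 2, 3 or 8. The incubation uses Tris–Ringer buffer pH 7.3 at 37 °C with 3 min extract preincubation. Analogue is added alone at 100 μM final. […] Three experiments in triplicate.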

[2] = molecular target: T2, Ectonucleoside triphosphate diphosphohydrolase 3 (Homo sapiens, UniProt O75355); experiment: Drug metabolism assessed as human NTPDase-3-mediated compound hydrolysis expressed in African green monkey COS7 cells at 100 uM after 1 hr by HPLC analysis; in short: as §1
T2 sequence (O75355 whole entry): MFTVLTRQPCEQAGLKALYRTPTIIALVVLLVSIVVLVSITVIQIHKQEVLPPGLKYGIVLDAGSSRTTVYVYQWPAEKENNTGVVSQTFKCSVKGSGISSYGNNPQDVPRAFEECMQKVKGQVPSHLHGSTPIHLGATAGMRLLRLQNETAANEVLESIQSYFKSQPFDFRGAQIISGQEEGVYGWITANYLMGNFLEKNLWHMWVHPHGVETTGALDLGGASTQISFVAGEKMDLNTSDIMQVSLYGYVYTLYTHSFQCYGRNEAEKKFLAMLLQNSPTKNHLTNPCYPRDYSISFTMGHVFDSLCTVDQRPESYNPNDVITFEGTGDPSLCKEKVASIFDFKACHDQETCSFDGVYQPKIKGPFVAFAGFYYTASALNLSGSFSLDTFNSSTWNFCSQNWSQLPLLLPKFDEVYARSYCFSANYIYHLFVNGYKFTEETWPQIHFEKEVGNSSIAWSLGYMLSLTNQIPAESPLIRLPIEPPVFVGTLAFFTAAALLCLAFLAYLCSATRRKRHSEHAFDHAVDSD

[3] = molecular target: T3, Ectonucleoside triphosphate diphosphohydrolase 1 (Homo sapiens, UniProt P49961); experiment: Drug metabolism assessed as human NTPDase-1-mediated compound hydrolysis expressed in African green monkey COS7 cells at 100 uM after 1 hr by HPLC analysis; in short: as §1
T3 sequence (P49961 whole entry): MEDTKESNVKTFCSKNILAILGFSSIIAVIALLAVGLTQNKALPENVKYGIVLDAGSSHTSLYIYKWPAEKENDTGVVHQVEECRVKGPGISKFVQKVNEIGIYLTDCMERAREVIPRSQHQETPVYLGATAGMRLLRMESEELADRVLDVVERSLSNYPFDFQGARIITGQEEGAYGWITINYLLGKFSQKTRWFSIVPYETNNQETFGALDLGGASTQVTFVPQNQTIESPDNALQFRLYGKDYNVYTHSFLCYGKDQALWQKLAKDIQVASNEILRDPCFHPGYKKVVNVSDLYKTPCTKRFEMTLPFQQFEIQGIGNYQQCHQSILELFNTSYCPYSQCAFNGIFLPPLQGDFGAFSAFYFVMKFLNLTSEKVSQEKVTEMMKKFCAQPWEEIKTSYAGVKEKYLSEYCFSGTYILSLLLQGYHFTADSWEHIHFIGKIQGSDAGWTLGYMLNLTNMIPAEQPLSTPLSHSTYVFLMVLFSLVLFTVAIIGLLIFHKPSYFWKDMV

[4] = molecular target: T4, Ectonucleotide pyrophosphatase/phosphodiesterase family member 3 (Homo sapiens, UniProt O14638); experiment: Drug metabolism assessed as human NPP3-mediated compound hydrolysis expressed in African green monkey COS7 cells at 100 uM after 1 hr by HPLC analysis
T4 sequence (O14638 whole entry): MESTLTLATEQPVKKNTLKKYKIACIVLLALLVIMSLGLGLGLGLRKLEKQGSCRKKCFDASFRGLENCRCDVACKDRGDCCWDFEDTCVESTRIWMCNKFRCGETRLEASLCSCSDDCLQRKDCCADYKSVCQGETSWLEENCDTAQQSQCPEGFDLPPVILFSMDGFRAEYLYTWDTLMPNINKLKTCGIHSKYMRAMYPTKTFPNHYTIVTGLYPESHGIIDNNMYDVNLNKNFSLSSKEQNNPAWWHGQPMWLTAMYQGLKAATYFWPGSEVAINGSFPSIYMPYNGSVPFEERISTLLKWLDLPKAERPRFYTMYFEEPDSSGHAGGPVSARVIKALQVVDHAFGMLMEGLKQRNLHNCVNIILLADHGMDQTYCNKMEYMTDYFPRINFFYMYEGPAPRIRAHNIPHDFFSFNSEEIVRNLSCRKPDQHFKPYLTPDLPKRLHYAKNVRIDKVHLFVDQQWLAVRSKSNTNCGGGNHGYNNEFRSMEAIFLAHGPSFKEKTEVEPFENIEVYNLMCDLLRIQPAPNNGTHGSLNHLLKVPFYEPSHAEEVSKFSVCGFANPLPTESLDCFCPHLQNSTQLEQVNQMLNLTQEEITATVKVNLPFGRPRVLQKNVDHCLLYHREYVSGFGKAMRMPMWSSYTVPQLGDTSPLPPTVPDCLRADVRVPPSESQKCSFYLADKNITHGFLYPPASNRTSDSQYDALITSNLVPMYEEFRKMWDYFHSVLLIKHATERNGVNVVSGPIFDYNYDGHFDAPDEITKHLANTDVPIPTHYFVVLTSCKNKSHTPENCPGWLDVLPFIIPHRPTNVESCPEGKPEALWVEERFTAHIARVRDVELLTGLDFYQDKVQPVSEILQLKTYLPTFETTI

[5] = molecular target: T5, Ectonucleotide pyrophosphatase/phosphodiesterase family member 1 (Homo sapiens, UniProt P22413); experiment: Drug metabolism assessed as human NPP1-mediated compound hydrolysis expressed in African green monkey COS7 cells at 100 uM after 1 hr by HPLC analysis
T5 sequence (P22413 whole entry): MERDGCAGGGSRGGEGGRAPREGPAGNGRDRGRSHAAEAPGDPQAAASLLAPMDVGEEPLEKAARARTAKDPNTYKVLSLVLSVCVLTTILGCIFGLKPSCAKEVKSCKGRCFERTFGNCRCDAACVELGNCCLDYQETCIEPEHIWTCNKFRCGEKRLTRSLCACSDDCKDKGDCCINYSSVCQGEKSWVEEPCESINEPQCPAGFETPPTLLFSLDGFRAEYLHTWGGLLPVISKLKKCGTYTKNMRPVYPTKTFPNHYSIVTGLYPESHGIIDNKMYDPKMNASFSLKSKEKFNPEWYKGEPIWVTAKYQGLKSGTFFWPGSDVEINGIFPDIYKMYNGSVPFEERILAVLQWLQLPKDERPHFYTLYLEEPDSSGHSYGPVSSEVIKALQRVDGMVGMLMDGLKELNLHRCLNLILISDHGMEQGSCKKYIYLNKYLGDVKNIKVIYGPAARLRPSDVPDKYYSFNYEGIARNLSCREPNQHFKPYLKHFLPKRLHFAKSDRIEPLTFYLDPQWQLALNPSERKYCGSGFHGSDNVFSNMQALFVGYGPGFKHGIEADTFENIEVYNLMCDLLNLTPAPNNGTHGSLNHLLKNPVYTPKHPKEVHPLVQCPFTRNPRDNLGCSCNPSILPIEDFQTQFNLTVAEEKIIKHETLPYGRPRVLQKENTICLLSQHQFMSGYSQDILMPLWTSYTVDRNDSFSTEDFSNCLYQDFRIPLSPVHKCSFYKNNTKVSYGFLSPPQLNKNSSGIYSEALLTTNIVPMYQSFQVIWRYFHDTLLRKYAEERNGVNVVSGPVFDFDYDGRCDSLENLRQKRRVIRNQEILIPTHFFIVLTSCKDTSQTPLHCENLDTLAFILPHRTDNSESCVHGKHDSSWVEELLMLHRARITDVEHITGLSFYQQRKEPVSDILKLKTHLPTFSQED

Compound: Nc1ncnc2c1ncn2[C@@H]1O[C@H](COP(=O)(O)OP(=O)(O)OP(=O)(O)O)[C@@H](O)[C@H]1O [ADENOSINE TRIPHOSPHATE]
- Drug metabolism [1]: 1051 nmol/min/mg
- Drug metabolism [2]: 240 nmol/min/mg
- Drug metabolism [3]: 807 nmol/min/mg
- Drug metabolism [4]: 54 nmol/min/mg
- Drug metabolism [5]: 67 nmol/min/mg
